Tests used:
[1] = tested on: A549; experiment: Antiproliferative activity against human A549 cells after 48 hrs by MTT assay; type: functional, cell-based; conditions: A549, 48 h
Outline: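 Cells kept in DMEM with 10% FBS, penicillin/streptomycin, 37 °C, 5% CO₂. Seeded at 5 × 10⁴ cells/well and allowed to adhere 12 h. Exposed to 0, 0.1, 1, 10 and 100 μM (final) for 48 h. Viability read by MTT reduction at OD 570 nm with 630 nm reference. IC50 reported as mean ± SD of three independent experiments.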

[2] = tested on: HeLa; experiment: Antiproliferative activity against human HeLa cells after 48 hrs by MTT assay; type: functional, cell-based
[3] = tested on: HeLa; experiment: Induction of apoptosis in human HeLa cells assessed as live cells at 1.25 uM after 24 hrs by Annexin-V-FITC/propidium iodide staining based flow cytometry (reference value: 94.6%); type: functional
Outline: (§1)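 HeLa seeded at 2 × 10⁵ cells/well. Dose series was 0, 1.25, 2.5, 5 and 10 μM for 24 h; time course was 5 μM for 12, 24, 36 or 48 h. Trypsinized and washed in ice-cold PBS, then stained in binding buffer with Annexin V-FITC and PI for 10 min in the dark. Flow cytometry scored early (Annexin⁺/PI⁻) and late (Annexin⁺/PI⁺) apoptotic cells.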

[4] = tested on: HeLa; experiment: Induction of apoptosis in human HeLa cells assessed as late apoptotic cells at 1.25 uM after 24 hrs by Annexin-V-FITC/propidium iodide staining based flow cytometry (reference value: 1.72%); type: functional; outline: as §1
[5] = tested on: HeLa; experiment: Induction of apoptosis in human HeLa cells assessed as necrotic cells at 1.25 uM after 24 hrs by Annexin-V-FITC/propidium iodide staining based flow cytometry (reference value: 0.242%); type: functional; outline: as §1
[6] = tested on: HeLa; experiment: Induction of apoptosis in human HeLa cells assessed as live cells at 5 uM after 24 hrs by Annexin-V-FITC/propidium iodide staining based flow cytometry (reference value: 94.6 to 95.1%); type: functional; outline: as §1
[7] = tested on: HeLa; experiment: Induction of apoptosis in human HeLa cells assessed as early apoptotic cells at 5 uM after 24 hrs by Annexin-V-FITC/propidium iodide staining based flow cytometry (reference value: 1.24 to 2.98%); type: functional; outline: as §1
[8] = tested on: HeLa; experiment: Induction of apoptosis in human HeLa cells assessed as early apoptotic cells at 10 uM after 24 hrs by Annexin-V-FITC/propidium iodide staining based flow cytometry (reference value: 2.98%); type: functional; outline: as §1
[9] = tested on: HeLa; experiment: Induction of apoptosis in human HeLa cells assessed as late apoptotic cells at 10 uM after 24 hrs by Annexin-V-FITC/propidium iodide staining based flow cytometry (reference value: 1.72%); type: functional; outline: as §1
[10] = tested on: HeLa; experiment: Induction of apoptosis in human HeLa cells assessed as necrotic cells at 10 uM after 24 hrs by Annexin-V-FITC/propidium iodide staining based flow cytometry (reference value: 0.242%); type: functional; outline: as §1
[11] = tested on: HeLa; experiment: Induction of apoptosis in human HeLa cells assessed as live cells at 5 uM after 12 hrs by Annexin-V-FITC/propidium iodide staining based flow cytometry (reference value: 95.1%); type: functional; outline: as §1
[12] = tested on: HeLa; experiment: Induction of apoptosis in human HeLa cells assessed as early apoptotic cells at 5 uM after 12 hrs by Annexin-V-FITC/propidium iodide staining based flow cytometry (reference value: 1.24%); type: functional; outline: as §1
[13] = tested on: HeLa; experiment: Induction of apoptosis in human HeLa cells assessed as late apoptotic cells at 5 uM after 12 hrs by Annexin-V-FITC/propidium iodide staining based flow cytometry (reference value: 2.57%); type: functional; outline: as §1
[14] = tested on: HeLa; experiment: Induction of apoptosis in human HeLa cells assessed as live cells at 5 uM after 36 hrs by Annexin-V-FITC/propidium iodide staining based flow cytometry (reference value: 95.1%); type: functional; outline: as §1
[15] = tested on: HeLa; experiment: Induction of apoptosis in human HeLa cells assessed as early apoptotic cells at 5 uM after 36 hrs by Annexin-V-FITC/propidium iodide staining based flow cytometry (reference value: 1.24%); type: functional; outline: as §1
[16] = tested on: HeLa; experiment: Induction of apoptosis in human HeLa cells assessed as late apoptotic cells at 5 uM after 48 hrs by Annexin-V-FITC/propidium iodide staining based flow cytometry (reference value: 2.57%); type: functional; outline: as §1
[17] = tested on: HeLa; experiment: Disruption of mitochondrial membrane potential in human HeLa cells assessed as collapse of the mitochondrial membrane potential at 2.5 uM after 12 hrs by JC1 staining based flow cytometry (reference value: 0.768%); type: functional
[18] = tested on: HeLa; experiment: Disruption of mitochondrial membrane potential in human HeLa cells assessed as intact mitochondrial membrane at 2.5 uM after 12 hrs by JC1 staining based flow cytometry (reference value: 99.2%); type: functional
[19] = tested on: HeLa; experiment: Disruption of mitochondrial membrane potential in human HeLa cells assessed as collapse of the mitochondrial membrane potential at 5 uM after 12 hrs by JC1 staining based flow cytometry (reference value: 0.768%); type: functional
[20] = tested on: HeLa; experiment: Disruption of mitochondrial membrane potential in human HeLa cells assessed as intact mitochondrial membrane at 5 uM after 12 hrs by JC1 staining based flow cytometry (reference value: 99.2%); type: functional
[21] = tested on: HeLa; experiment: Disruption of mitochondrial membrane potential in human HeLa cells assessed as collapse of the mitochondrial membrane potential at 10 uM after 12 hrs by JC1 staining based flow cytometry (reference value: 0.768%); type: functional
[22] = tested on: HeLa; experiment: Disruption of mitochondrial membrane potential in human HeLa cells assessed as intact mitochondrial membrane at 10 uM after 12 hrs by JC1 staining based flow cytometry (reference value: 99.2%); type: functional
[23] = tested on: HeLa; experiment: Disruption of mitochondrial membrane potential in human HeLa cells after 12 hrs by JC1 staining based flow cytometry; type: functional, cell-based
[24] = tested on: HeLa; experiment: Cell cycle arrest in human HeLa cells assessed as accumulation at G1 phase at 1.25 uM after 24 hrs by propidium iodide staining based flow cytometry (reference value: 55.51%); type: functional
[25] = tested on: HeLa; experiment: Cell cycle arrest in human HeLa cells assessed as accumulation at G2/M phase at 1.25 uM after 24 hrs by propidium iodide staining based flow cytometry (reference value: 21.45%); type: functional
[26] = tested on: HeLa; experiment: Cell cycle arrest in human HeLa cells assessed as accumulation at G1 phase at 2.5 uM after 24 hrs by propidium iodide staining based flow cytometry (reference value: 55.51%); type: functional
[27] = tested on: HeLa; experiment: Cell cycle arrest in human HeLa cells assessed as accumulation at S phase at 2.5 uM after 24 hrs by propidium iodide staining based flow cytometry (reference value: 18.16%); type: functional
[28] = tested on: HeLa; experiment: Cell cycle arrest in human HeLa cells assessed as accumulation at G2/M phase at 2.5 uM after 24 hrs by propidium iodide staining based flow cytometry (reference value: 21.45%); type: functional
[29] = tested on: HeLa; experiment: Cell cycle arrest in human HeLa cells assessed as accumulation at G1 phase at 5 uM after 24 hrs by propidium iodide staining based flow cytometry (reference value: 55.51%); type: functional
[30] = tested on: HeLa; experiment: Cell cycle arrest in human HeLa cells assessed as accumulation at S phase at 5 uM after 24 hrs by propidium iodide staining based flow cytometry (reference value: 18.16%); type: functional
[31] = tested on: HeLa; experiment: Cell cycle arrest in human HeLa cells assessed as accumulation at G2/M phase at 5 uM after 24 hrs by propidium iodide staining based flow cytometry (reference value: 21.45%); type: functional
[32] = tested on: HeLa; experiment: Cell cycle arrest in human HeLa cells assessed as accumulation at G1 phase at 10 uM after 24 hrs by propidium iodide staining based flow cytometry (reference value: 55.51%); type: functional

COc1ccc(-c2cc(COC(=O)COc3cc(O)c4c(=O)cc(-c5ccccc5)oc4c3)nn2-c2ccc(C)cc2)cc1
IC50 [1]: 6.41 µM
IC50 [2]: 1.12 µM
Activity [3]: 83.2%
Activity [4]: 5.16%
Activity [5]: 1.18%
Activity [6]: 43.7 - 57.3%
Activity [7]: 31.6 - 34.7%
Activity [8]: 36.8%
Activity [9]: 11.5%
Activity [10]: 0.325%
Activity [11]: 67.7%
Activity [12]: 22.7%
Activity [13]: 7.07%
Activity [14]: 48.7%
Activity [15]: 40.4%
Activity [16]: 7.54%
Activity [17]: 5.61%
Activity [18]: 93.4%
Activity [19]: 9.32%
Activity [20]: 90.5%
Activity [21]: 13.3%
Activity [22]: 86.5%
Activity [23]: Dose-dependent effect
Activity [24]: 62.63%
Activity [25]: 13.65%
Activity [26]: 67.88%
Activity [27]: 18.61%
Activity [28]: 9.58%
Activity [29]: 72.83%
Activity [30]: 15.67%
Activity [31]: 8.16%
Activity [32]: 76.02%

From ChEMBL document CHEMBL4229460, “Design and biological evaluation of novel hybrids of 1, 5-diarylpyrazole and Chrysin for selective COX-2 inhibition” (Bioorg Med Chem, 2018)
